ChEMBL document CHEMBL5126673, “Inhibition of β-Amyloid Aggregation in Alzheimer's Disease: The Key Role of (Pro)electrophilic Warheads” (ACS Med Chem Lett, 2022)
Calls of active or inactive are those of the source. No cut-off for these calls is given here.

Assays:
[1] = biological target: T1, Amyloid-beta precursor protein (Homo sapiens, UniProt P05067); test: Inhibition of HFIP-pretreated amyloid beta (1 to 42 ) (unknown origin) self aggregation assessed as increase in protein oxidation at 50 uM after 24 hrs by LC-MS/MS analysis
T1 sequence (P05067 whole entry): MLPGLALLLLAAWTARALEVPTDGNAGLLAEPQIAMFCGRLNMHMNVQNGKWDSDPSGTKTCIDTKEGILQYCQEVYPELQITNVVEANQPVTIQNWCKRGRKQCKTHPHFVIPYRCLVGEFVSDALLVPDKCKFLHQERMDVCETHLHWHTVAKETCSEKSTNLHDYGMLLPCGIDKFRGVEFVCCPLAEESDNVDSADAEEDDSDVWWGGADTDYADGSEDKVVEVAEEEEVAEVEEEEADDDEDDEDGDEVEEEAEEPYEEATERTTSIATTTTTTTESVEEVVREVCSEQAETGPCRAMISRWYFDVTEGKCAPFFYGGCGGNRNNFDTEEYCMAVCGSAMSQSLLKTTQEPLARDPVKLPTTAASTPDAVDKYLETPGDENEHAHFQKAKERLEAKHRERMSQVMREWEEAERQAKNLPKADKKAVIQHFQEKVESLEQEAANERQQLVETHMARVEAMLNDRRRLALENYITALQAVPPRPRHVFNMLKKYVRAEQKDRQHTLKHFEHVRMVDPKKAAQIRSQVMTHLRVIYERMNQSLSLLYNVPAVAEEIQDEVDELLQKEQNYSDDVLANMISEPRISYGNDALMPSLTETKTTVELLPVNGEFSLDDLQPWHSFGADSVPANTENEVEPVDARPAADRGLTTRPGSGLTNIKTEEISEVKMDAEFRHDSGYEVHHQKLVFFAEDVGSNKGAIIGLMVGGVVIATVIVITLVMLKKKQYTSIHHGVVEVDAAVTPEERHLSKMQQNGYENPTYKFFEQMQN
Summary of the method: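 Aβ42 incubated with or without compound at an equimolar level under the ThT assay conditions. Oxidized Aβ42 was followed by MS as the ratio of the oxidized-Aβ42 signal to the reserpine internal-standard signal, plotted against incubation time.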

[2] = Electrochemical behavior of compound assessed as anodic peak for oxidation of catechol group in 0.2 M phosphate buffer using Ag/AgCl reference electrode by cyclic voltammetry; assay type: physicochemical
[3] = biological target: T1, Amyloid-beta precursor protein; test: Inhibition of HFIP-pretreated amyloid beta (1 to 42 ) (unknown origin) self aggregation at 50 uM after 24 hrs by thioflavin-T fluorescence method relative to control
Summary of the method: (§1)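 Self-aggregation of 50 μM Aβ42 was measured by ThT fluorescence. Single-point % inhibition used compound at 50 μM (1:1 with Aβ42). IC50 was determined where inhibition exceeded 50%. Values are the mean of two independent experiments, each run in duplicate, ± SEM.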

[4] = biological target: T1, Amyloid-beta precursor protein; test: Binding affinity to HFIP-pretreated amyloid beta (1 to 42) (unknown origin) assessed as lys16-adduct formation by measuring increase in molecular mass at 50 uM measured at 24 hrs by LC-MS/MS analysis
Summary of the method: (§2)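 Aβ42 at 50 μM co-incubated with test compound at 50 μM (1:1) under the ThT assay conditions. Deconvoluted mass spectra were taken at 0, 6 and 24 h. Adducts were scored as new higher-mass species, i.e. mass increments over Aβ42.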

[5] = Electrochemical behavior of compound assessed as half wave redox potential in 0.2 M phosphate buffer using Ag/AgCl reference electrode by cyclic voltammetry; assay type: physicochemical
SH-SY5Y [6] = test: Cytotoxicity against human SH-SY5Y cells assessed as reduction in cell viability at 10 uM measured after 24 hrs by MTT assay relative to control; assay type: toxicity, cell-based
Summary of the method: (§3)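 Human neuroblastoma SH-SY5Y cells were treated with compound at 5 and 10 μM for 24 h. Viability was read by MTT assay.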

[7] = biological target: T1, Amyloid-beta precursor protein; test: Binding affinity to HFIP-pretreated amyloid beta (1 to 42) (unknown origin) assessed as lys16-adduct formation by measuring increase in molecular mass at 50 uM measured up to 6 hrs by LC-MS/MS analysis; summary of the method: as §2
[8] = biological target: T1, Amyloid-beta precursor protein; test: Inhibition of HFIP-pretreated amyloid beta (1 to 42 ) (unknown origin) self aggregation at 50 uM after 24 hrs by LC-MS/MS analysis relative to control
Summary of the method: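 Aβ42 at 50 μM incubated under the ThT assay conditions with or without compound at 50 μM (1:1). Residual monomeric Aβ42 was quantified by MS, and % inhibition was taken against compound-free samples.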

[9] = Reversible electrochemical behavior of compound assessed as cathodic peak for reconversion of ortho-benzoquinone in 0.2 M phosphate buffer using Ag/AgCl reference electrode by cyclic voltammetry; assay type: physicochemical
[10] = biological target: T1, Amyloid-beta precursor protein; test: Inhibition of HFIP-pretreated amyloid beta (1 to 42) (unknown origin) self aggregation after 24 hrs by thioflavin-T fluorescence method; summary of the method: as §1
SH-SY5Y [11] = test: Cytotoxicity against human SH-SY5Y cells assessed as reduction in cell viability at 5 to 10 uM measured after 24 hrs by MTT assay; assay type: toxicity, cell-based; conditions: dose 5-10 µM; summary of the method: as §3

Structure (SMILES) | inhibition [1] | Ep [2] | inhibition [3] | Activity [4] | Activity [5] | Activity (SH-SY5Y [6]) | Activity [7] | inhibition [8] | Activity [9] | IC50 [10] | Activity (SH-SY5Y [11])
CCCSC(=O)/C=C/c1cc(O)ccc1O | Active | 0.32 V | > 90% | 268 Da | 0.1 V | > 50% | 232 Da | 43.6% | Active |  | 
CCCSC(=O)/C=C/c1ccc(O)c(O)c1 |  | 0.19 V | > 90% |  | 0.1 V |  |  |  | Active | 3.99 µM | Non-Toxic
CCCSC(=O)/C=C/c1cc(O)cc(O)c1 |  | 0.76 V | < 10% |  | 0.66 V |  |  | < 10% | Active |  | Non-Toxic
